Source: ChEMBL document CHEMBL4390653, “Potential anti-herpes and cytotoxic action of novel semisynthetic digitoxigenin-derivatives” (Eur J Med Chem, 2019)

Columns and labels:
[1] = Selectivity index, ratio of Cytotoxicity against African green monkey Vero cells assessed as reduction in cell viability after 48 hrs by SRB assay to Antiviral activity against acyclovir-sensitive Herpes simplex virus 1 KOS infected in African green monkey Vero cells assessed as inhibition of viral replication after 48 hrs by naphthol blue-black staining-based plaque reduction assay; format: toxicity; settings: Vero cells infected with HSV-1 KOS, read-out: Ratio CC50/IC50
In short: (§1)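 Selectivity index = CC50 in Vero cells (SRB, 48 h) divided by plaque-reduction IC50 for the same virus strain.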

[2] = Selectivity index, ratio of Cytotoxicity against African green monkey Vero cells assessed as reduction in cell viability after 48 hrs by SRB assay to Antiviral activity against acyclovir-resistant Herpes simplex virus 1 29-R infected in African green monkey Vero cells assessed as inhibition of viral replication after 48 hrs by naphthol blue-black staining-based plaque reduction assay; format: toxicity; settings: Vero cells infected with HSV-1 29-R, read-out: Ratio CC50/IC50; in short: as §1
[3] = tested on: HCT-8; assay: Cytotoxicity against human HCT8 cells assessed as inhibition of cell viability after 48 hrs by SRB assay; format: functional, cell-based; settings: HCT-8, 48 h
In short: (§2)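 Cells seeded at 2.5 × 10^4 per well and exposed to a concentration range for 48 h, then SRB total-protein stain. PC3 grown in phenol-red-free DMEM with 1% glutamine; LNCaP in phenol-red-free RPMI 1640 with glutamine and non-essential amino acids. HCT-8 and H460 in RPMI 1640. MRC-5 (plus glutamine and non-essential amino acids) and primary gingival fibroblasts in DMEM. All media had 10% FBS, 37 °C, 5% CO2. Paclitaxel was the reference. IC50 versus untreated controls by nonlinear regression, three independent experiments.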

[4] = tested on: PC-3; assay: Cytotoxicity against human PC3 cells assessed as inhibition of cell viability after 48 hrs by SRB assay; format: functional, cell-based; settings: PC-3, 48 h; in short: as §2
[5] = tested on: A549; assay: Cytotoxicity against human A549 cells assessed as inhibition of cell viability after 48 hrs by SRB assay; format: functional, cell-based; settings: A549, 48 h
[6] = tested on: Human alphaherpesvirus 1; assay: Antiviral activity against acyclovir-sensitive Herpes simplex virus 1 KOS infected in African green monkey Vero cells assessed as inhibition of viral replication after 48 hrs by naphthol blue-black staining-based plaque reduction assay; format: functional, organism-based; settings: Human alphaherpesvirus 1, strain KOS
In short: (§3)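 Vero cells in MEM with 10% FBS, 37 °C, 5% CO2. Confluent monolayers (2.5 × 10^5 cells/well) infected with about 100 PFU for 1 h at 37 °C. Non-cytotoxic concentrations were added after infection. Cells were then PBS-washed and overlaid with MEM plus 1.5% carboxymethylcellulose, with or without compound, for 48 h. Fixed, naphthol blue-black stained, plaques counted under a stereomicroscope. IC50 versus untreated controls by nonlinear regression; mean of three independent experiments.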

[7] = tested on: Human alphaherpesvirus 1; assay: Antiviral activity against acyclovir-resistant Herpes simplex virus 1 29-R infected in African green monkey Vero cells assessed as inhibition of viral replication after 48 hrs by naphthol blue-black staining-based plaque reduction assay; format: functional, organism-based; in short: as §3
[8] = Cytotoxicity against African green monkey Vero cells assessed as reduction in cell viability after 48 hrs by SRB assay; format: cell-based; settings: chlorocebus sabaeus
In short: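 Vero cells in MEM with 10% FBS, seeded at 2.5 × 10^4 cells/well. Exposed to a range of concentrations for 48 h at 37 °C, 5% CO2, then sulforhodamine B total-protein staining. CC50 is the concentration reducing viability by 50% versus untreated controls, from nonlinear regression; mean ± SD of three independent experiments.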

[9] = tested on: LNCaP; assay: Cytotoxicity against human LNCAP cells assessed as inhibition of cell viability after 48 hrs by SRB assay; format: functional, cell-based; in short: as §2
[10] = tested on: Human alphaherpesvirus 2; assay: Antiviral activity against Herpes simplex virus 2-333 infected in African green monkey Vero cells assessed as inhibition of viral replication after 48 hrs by naphthol blue-black staining-based plaque reduction assay; format: functional, organism-based; settings: Human alphaherpesvirus 2, 333, Vero; in short: as §3
[11] = Selectivity index, ratio of Cytotoxicity against African green monkey Vero cells assessed as reduction in cell viability after 48 hrs by SRB assay to Antiviral activity against Herpes simplex virus 2-333 infected in African green monkey Vero cells assessed as inhibition of viral replication after 48 hrs by naphthol blue-black staining-based plaque reduction assay; format: toxicity; settings: Vero cells infected with HSV-2 333, read-out: Ratio CC50/IC50; in short: as §1
[12] = Inhibition of porcine cortex Na+/K+-ATPase alpha1/2/3 subunit using ATP as substrate preincubated for 30 mins followed by substrate addition and measured after 30 mins by malachite green reagent-based assay; design: species or system Sus scrofa
[13] = tested on: NCI-H460; assay: Cytotoxicity against human H460 cells assessed as inhibition of cell viability after 48 hrs by SRB assay; format: functional, cell-based; settings: NCI-H460, 48 h; in short: as §2
[14] = Human alphaherpesvirus 1, 29-R, Vero, 48 h, read-out: IC50

SMILES: C[C@]12CC[C@H](n3cc(CO[C@@H]4O[C@H](CO)[C@@H](O)[C@H](O)[C@H]4O)nn3)C[C@H]1CC[C@@H]1[C@@H]2CC[C@]2(C)[C@@H](C3=CC(=O)OC3)CC[C@]12O
- selectivity ratio at 48 h [1]: > 108
- selectivity ratio at 48 h [2]: > 111
- IC50 [3]: 3.7 µM
- IC50 [4]: 2.35 µM
- IC50 [5]: 2.03 µM
- IC50 [6]: 2.79 µM
- IC50 [7, 14]: 2.71 µM
- CC50 at 48 h [8]: > 300 µM
- IC50 [9]: 4.69 µM
- IC50 [10]: 2.14 µM
- selectivity ratio at 48 h [11]: > 140

SMILES: CC(=O)OC[C@H]1O[C@@H](OCc2cn([C@H]3CC[C@@]4(C)[C@H](CC[C@@H]5[C@@H]4CC[C@]4(C)[C@@H](C6=CC(=O)OC6)CC[C@]54O)C3)nn2)[C@H](OC(C)=O)[C@@H](OC(C)=O)[C@@H]1OC(C)=O
- selectivity ratio at 48 h [1]: 45.5
- selectivity ratio at 48 h [2]: 135
- IC50 [3]: 3.57 µM
- IC50 [4]: 7.05 µM
- IC50 [5]: 3.74 µM
- IC50 [6]: 6.27 µM
- IC50 [7, 14]: 2.11 µM
- CC50 at 48 h [8]: 286 µM
- IC50 [9]: 7.32 µM
- IC50 [10]: 3.8 µM
- selectivity ratio at 48 h [11]: 75.1

SMILES: C[C@]12CC[C@H](n3cc(CO[C@@H]4O[C@H](CO)[C@@H](O[C@H]5O[C@H](CO)[C@@H](O)[C@H](O)[C@H]5O)[C@H](O)[C@H]4O)nn3)C[C@H]1CC[C@@H]1[C@@H]2CC[C@]2(C)[C@@H](C3=CC(=O)OC3)CC[C@]12O
- selectivity ratio at 48 h [1]: 34.3
- selectivity ratio at 48 h [2]: 45.4
- IC50 [3]: 5.43 µM
- IC50 [4]: 2.74 µM
- IC50 [5]: 2.86 µM
- IC50 [6]: 4.29 µM
- IC50 [7, 14]: 3.24 µM
- CC50 at 48 h [8]: 147 µM
- IC50 [9]: 5.24 µM
- IC50 [10]: 4.18 µM
- selectivity ratio at 48 h [11]: 35.2

SMILES: C[C@]12CC[C@H](NC(=O)CCl)C[C@H]1CC[C@@H]1[C@@H]2CC[C@]2(C)[C@@H](C3=CC(=O)OC3)CC[C@]12O
- selectivity ratio at 48 h [1]: 122
- selectivity ratio at 48 h [2]: 247
- IC50 [3]: 1.45 µM
- IC50 [4]: 1.92 µM
- IC50 [5]: 1.17 µM
- IC50 [6]: 0.69 µM
- IC50 [7, 14]: 0.34 µM
- CC50 at 48 h [8]: 84 µM
- IC50 [9]: 1.96 µM
- IC50 [10]: 1.37 µM
- selectivity ratio at 48 h [11]: 61.3

SMILES: C[C@]12CC[C@H](n3cc(CO[C@@H]4O[C@H](CO)[C@H](O)[C@H](O)[C@H]4O)nn3)C[C@H]1CC[C@@H]1[C@@H]2CC[C@]2(C)[C@@H](C3=CC(=O)OC3)CC[C@]12O
- selectivity ratio at 48 h [1]: 296
- selectivity ratio at 48 h [2]: 315
- IC50 [3]: 2.58 µM
- IC50 [4]: 2.75 µM
- IC50 [5]: 2.19 µM
- IC50 [6]: 0.98 µM
- IC50 [7, 14]: 0.92 µM
- CC50 at 48 h [8]: 290 µM
- IC50 [9]: 7.49 µM
- IC50 [10]: 1.24 µM
- selectivity ratio at 48 h [11]: 234

SMILES: C[C@]12CC[C@H](NC(=O)CBr)C[C@H]1CC[C@@H]1[C@@H]2CC[C@]2(C)[C@@H](C3=CC(=O)OC3)CC[C@]12O
- IC50 [3]: 1.74 µM
- IC50 [4]: 1.7 µM
- IC50 [5]: 1.4 µM
- CC50 at 48 h [8]: 36.1 µM
- IC50 [9]: 3.42 µM

SMILES: CC(=O)OC[C@H]1O[C@H](OCc2cn([C@H]3CC[C@@]4(C)[C@H](CC[C@@H]5[C@@H]4CC[C@]4(C)[C@@H](C6=CC(=O)OC6)CC[C@]54O)C3)nn2)[C@@H](OC(C)=O)[C@@H](OC(C)=O)[C@@H]1OC(C)=O
- IC50 [12]: 4.46 µM
- selectivity ratio at 48 h [1]: 39
- IC50 [13]: 1.59 µM
- selectivity ratio at 48 h [2]: 65.4
- IC50 [3]: 1.9 µM
- IC50 [4]: 2.92 µM
- IC50 [5]: 1.57 µM
- IC50 [6]: 10.1 µM
- IC50 [7, 14]: 6.01 µM
- CC50 at 48 h [8]: 393 µM
- IC50 [9]: 3.13 µM
- IC50 [10]: 4.55 µM
- selectivity ratio at 48 h [11]: 86.4

SMILES: C[C@]12CC[C@H](NC(=O)CN3CCC(c4ccccc4)CC3)C[C@H]1CC[C@@H]1[C@@H]2CC[C@]2(C)[C@@H](C3=CC(=O)OC3)CC[C@]12O
- IC50 [12]: 6.59 µM
- selectivity ratio at 48 h [1]: 254
- IC50 [13]: 0.32 µM
- selectivity ratio at 48 h [2]: 560
- IC50 [3]: 0.3 µM
- IC50 [4]: 0.7 µM
- IC50 [5]: 1.43 µM
- IC50 [6]: 0.44 µM
- IC50 [7, 14]: 0.2 µM
- CC50 at 48 h [8]: 112 µM
- IC50 [9]: 1.72 µM
- IC50 [10]: 0.49 µM
- selectivity ratio at 48 h [11]: 228

SMILES: C[C@]12CC[C@H](NC(=O)CNc3ccc(Cl)cc3)C[C@H]1CC[C@@H]1[C@@H]2CC[C@]2(C)[C@@H](C3=CC(=O)OC3)CC[C@]12O
- IC50 [12]: 10.8 µM
- selectivity ratio at 48 h [1]: 208
- IC50 [13]: 1.14 µM
- selectivity ratio at 48 h [2]: 174
- IC50 [3]: 1.68 µM
- IC50 [4]: 1.18 µM
- IC50 [5]: 1.38 µM
- IC50 [6]: 1.51 µM
- IC50 [7, 14]: 1.8 µM
- CC50 at 48 h [8]: 314 µM
- IC50 [9]: 1.28 µM
- IC50 [10]: 1.4 µM
- selectivity ratio at 48 h [11]: 224

SMILES: CC(=O)OC[C@H]1O[C@@H](OCc2cn([C@H]3CC[C@@]4(C)[C@H](CC[C@@H]5[C@@H]4CC[C@]4(C)[C@@H](C6=CC(=O)OC6)CC[C@]54O)C3)nn2)[C@H](OC(C)=O)[C@@H](OC(C)=O)[C@H]1OC(C)=O
- IC50 [3]: 5.91 µM
- IC50 [4]: 6.23 µM
- IC50 [5]: 3.94 µM
- CC50 at 48 h [8]: 216 µM
- IC50 [9]: 11.3 µM

SMILES: CC(=O)OC[C@H]1O[C@H](O[C@H]2[C@H](OC(C)=O)[C@@H](OC(C)=O)[C@H](OCc3cn([C@H]4CC[C@@]5(C)[C@H](CC[C@@H]6[C@@H]5CC[C@]5(C)[C@@H](C7=CC(=O)OC7)CC[C@]65O)C4)nn3)O[C@@H]2COC(C)=O)[C@H](OC(C)=O)[C@@H](OC(C)=O)[C@@H]1OC(C)=O
- selectivity ratio at 48 h [1]: 6.86
- selectivity ratio at 48 h [2]: 5.42
- IC50 [3]: 9.51 µM
- IC50 [4]: 29.5 µM
- IC50 [5]: 12 µM
- IC50 [6]: 26.3 µM
- IC50 [7, 14]: 33.4 µM
- CC50 at 48 h [8]: 181 µM
- IC50 [9]: 23.8 µM
- IC50 [10]: 9.75 µM
- selectivity ratio at 48 h [11]: 18.5

SMILES: Nc1nc2c(ncn2COCCO)c(=O)[nH]1 [ACYCLOVIR]
- selectivity ratio at 48 h [1]: > 1450
- IC50 [6]: 1.38 µM
- IC50 ([7]; vero): Not Active
- CC50 at 48 h [8]: > 2000 µM
- IC50 [10]: 3.23 µM
- selectivity ratio at 48 h [11]: > 619
